Source: ChEMBL document CHEMBL1137710, “Synthesis and in vitro antitumor activity of new quinoxaline derivatives” (2009)

Key:
Assay type in all cases: functional
HCT-116 = test: Growth inhibition of human HCT116 cells after 48 hrs by sulforhodamine B assay; details: HCT-116, 48 h
Summary of the method: (§1)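 NCI 60-human-tumor-cell-line panel, with compounds tested over a 5-log dose range. Values are taken from dose-response curves as log10 molar concentrations: GI50 is 50% net growth inhibition, TGI is total growth inhibition, and LC50 is 50% net cell death.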

OVCAR-4 = test: Growth inhibition of human OVCAR4 cells after 48 hrs by sulforhodamine B assay; details: OVCAR-4, 48 h; summary of the method: as §1
NCI-H322M = test: Growth inhibition of human NCI-H322M cells after 48 hrs by sulforhodamine B assay; summary of the method: as §1
U-251 = test: Growth inhibition of human U251 cells after 48 hrs by sulforhodamine B assay; details: U-251, 48 h
Summary of the method: (§2)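 Run in the NCI 60-human-tumour-cell-line panel, tested over a 5-log dose range. Dose–response curves gave three values per cell line, each as a log10 molar concentration: GI50 (50% inhibition of net cell growth), TGI (total inhibition of net growth) and LC50 (50% net cell death). The mean graph midpoint is the arithmetic mean over all lines, with insensitive lines entered at the highest concentration tested.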

MDA-MB-435 = test: Growth inhibition of human MDA-MB-435 cells after 48 hrs by sulforhodamine B assay; details: MDA-MB-435, 48 h; summary of the method: as §1
UACC-62 = test: Growth inhibition of human UACC62 cells after 48 hrs by sulforhodamine B assay; details: UACC-62, 48 h; summary of the method: as §2
LOX IMVI = test: Growth inhibition of human LOXIMVI cells after 48 hrs by sulforhodamine B assay; summary of the method: as §1
SF-268 [1] = test: Growth inhibition of human SF268 cells after 48 hrs by sulforhodamine B assay; details: SF-268, 48 h; summary of the method: as §1
NCI-H522 = test: Growth inhibition of human NCI-H522 cells after 48 hrs by sulforhodamine B assay; details: NCI-H522, 48 h; summary of the method: as §1
NCI-H23 = test: Growth inhibition of human NCI-H23 cells after 48 hrs by sulforhodamine B assay; details: NCI-H23, 48 h; summary of the method: as §1
K562 = test: Growth inhibition of human K562 cells after 48 hrs by sulforhodamine B assay; details: K562, 48 h; summary of the method: as §1
SK-MEL-2 = test: Growth inhibition of human SK-MEL-2 cells after 48 hrs by sulforhodamine B assay; details: SK-MEL-2, 48 h; summary of the method: as §1
M14 = test: Growth inhibition of human M14 cells after 48 hrs by sulforhodamine B assay; details: M14, 48 h; summary of the method: as §1
MCF7 [2] = test: Anticancer activity against human MCF7 cells assessed as cell growth at 100 uM after 48 hrs by sulforhodamine B assay; details: MCF7, 48 h, read-out: Activity
HOP-62 = test: Growth inhibition of human HOP62 cells after 48 hrs by sulforhodamine B assay; details: HOP-62, 48 h; summary of the method: as §1
SK-MEL-5 = test: Growth inhibition of human SK-MEL-5 cells after 48 hrs by sulforhodamine B assay; details: SK-MEL-5, 48 h; summary of the method: as §1
SK-MEL-28 = test: Growth inhibition of human SK-MEL-28 cells after 48 hrs by sulforhodamine B assay; details: SK-MEL-28, 48 h; summary of the method: as §1
DU-145 = test: Growth inhibition of human DU145 cells after 48 hrs by sulforhodamine B assay; details: DU-145, 48 h; summary of the method: as §1
SK-OV-3 = test: Growth inhibition of human SKOV3 cells after 48 hrs by sulforhodamine B assay; details: SK-OV-3, 48 h; summary of the method: as §1
A549 = test: Growth inhibition of human A549 cells after 48 hrs by sulforhodamine B assay; details: A549, 48 h; summary of the method: as §1
[3] = Growth inhibition of human […] cells after 48 hrs by sulforhodamine B assay; summary of the method: as §1
NCI-H460 = test: Anticancer activity against human NCI-H460 cells assessed as cell growth at 100 uM after 48 hrs by sulforhodamine B assay; details: NCI-H460, 48 h, read-out: Activity
SF-295 = test: Growth inhibition of human SF295 cells after 48 hrs by sulforhodamine B assay; details: SF-295, 48 h; summary of the method: as §1
MCF7 [4] = test: Growth inhibition of human MCF7 cells after 48 hrs by sulforhodamine B assay; details: MCF7, 48 h; summary of the method: as §1
SW-620 = test: Growth inhibition of human SW620 cells after 48 hrs by sulforhodamine B assay; details: SW-620, 48 h; summary of the method: as §2
SF-268 [5] = test: Anticancer activity against human SF268 cells assessed as cell growth at 100 uM after 48 hrs by sulforhodamine B assay; details: SF-268, 48 h, read-out: Activity
IGROV-1 = test: Growth inhibition of human IGROV1 cells after 48 hrs by sulforhodamine B assay; details: IGROV-1, 48 h; summary of the method: as §1
CAKI-1 = test: Growth inhibition of human Caki1 cells after 48 hrs by sulforhodamine B assay; details: CAKI-1, 48 h; summary of the method: as §1
UO-31 = test: Growth inhibition of human UO31 cells after 48 hrs by sulforhodamine B assay; details: UO-31, 48 h; summary of the method: as §2
786-0 = test: Growth inhibition of human 786-0 cells after 48 hrs by sulforhodamine B assay; details: 786-0, 48 h; summary of the method: as §1
[6] = read-out: pLC50 (the source's name) (converted)

## Nc1cc(N)c2nc(-c3ccccc3)c(NCc3ccc(F)cc3)nc2c1
HCT-116
  GI50: 12.9 µM
  LC50 (concentration causing 50% net cell death): > 100 µM
HCT-116; read-out: pTGI (converted)
  TGI: > 100 µM
OVCAR-4
  GI50: 1.7 µM
OVCAR-4; [6]
  CC50: 60.3 µM
OVCAR-4; read-out: pTGI (converted)
  TGI: 8.13 µM
NCI-H322M
  GI50: 3.47 µM
  LC50: 40.7 µM
NCI-H322M; read-out: pTGI (converted)
  TGI: 11.5 µM
U-251
  GI50: 1.58 µM
  LC50 (50% net cell kill): 6.31 µM
U-251; read-out: pTGI (converted)
  TGI: 3.16 µM
MDA-MB-435
  GI50: 2 µM
MDA-MB-435; [6]
  CC50: 6.92 µM
MDA-MB-435; read-out: pTGI (converted)
  TGI: 3.72 µM
UACC-62
  GI50: 15.5 µM
UACC-62; [6]
  CC50: 56.2 µM
UACC-62; read-out: pTGI (converted)
  TGI: 29.5 µM
LOX IMVI
  GI50: 1.51 µM
  LC50: 6.61 µM
LOX IMVI; read-out: pTGI (converted)
  TGI: 3.16 µM
SF-268 [1]
  GI50: 2.82 µM
  LC50: 40.7 µM
SF-268 [1]; read-out: pTGI (converted)
  TGI: 7.59 µM
NCI-H522
  GI50: > 100 µM
  LC50: > 100 µM
NCI-H522; read-out: pTGI (converted)
  TGI: > 100 µM
NCI-H23
  GI50: 2.4 µM
  LC50 (50% net cell kill concentration): 8.91 µM
NCI-H23; read-out: pTGI (converted)
  TGI: 4.57 µM
K562
  GI50: 4.37 µM
  LC50: > 100 µM
K562; read-out: pTGI (converted)
  TGI: > 100 µM
SK-MEL-2
  GI50: 5.25 µM
SK-MEL-2; [6]
  CC50: > 100 µM
SK-MEL-2; read-out: pTGI (converted)
  TGI: > 100 µM
M14
  GI50: 23.4 µM
M14; [6]
  CC50: > 100 µM
M14; read-out: pTGI (converted)
  TGI: 56.2 µM
MCF7 [2]
  growth at 100 µM: 1%
HOP-62
  GI50: 38.9 µM
  LC50: > 100 µM
HOP-62; read-out: pTGI (converted)
  TGI: > 100 µM
SK-MEL-5
  GI50: 1.86 µM
SK-MEL-5; [6]
  CC50: 6.92 µM
SK-MEL-5; read-out: pTGI (converted)
  TGI: 3.63 µM
SK-MEL-28
  GI50: 1.91 µM
SK-MEL-28; [6]
  CC50: 7.41 µM
SK-MEL-28; read-out: pTGI (converted)
  TGI: 3.8 µM
DU-145
  GI50: 1.51 µM
DU-145; [6]
  CC50: 9.77 µM
DU-145; read-out: pTGI (converted)
  TGI: 3.8 µM
SK-OV-3
  GI50: 12.9 µM
SK-OV-3; [6]
  CC50: 53.7 µM
SK-OV-3; read-out: pTGI (converted)
  TGI: 26.3 µM
A549
  GI50: 17.8 µM
  LC50: 69.2 µM
A549; read-out: pTGI (converted)
  TGI: 34.7 µM
[3]
  GI50: 2.51 µM
  LC50: > 100 µM
[3]; read-out: pTGI (converted)
  TGI: 6.31 µM
NCI-H460
  growth at 100 µM: 1%
SF-295
  GI50: 3.47 µM
  LC50 (50% net cell kill): 64.6 µM
SF-295; read-out: pTGI (converted)
  TGI: 13.5 µM
MCF7 [4]
  GI50: 3.02 µM
MCF7 [4]; [6]
  CC50: > 100 µM
MCF7 [4]; read-out: pTGI (converted)
  TGI: > 100 µM
SW-620
  GI50: 2.19 µM
SW-620; [6]
  CC50: > 100 µM
SW-620; read-out: pTGI (converted)
  TGI: 9.55 µM
SF-268 [5]
  growth at 100 µM: 1%
IGROV-1
  GI50: 3.09 µM
IGROV-1; [6]
  CC50: > 100 µM
IGROV-1; read-out: pTGI (converted)
  TGI: > 100 µM
CAKI-1
  GI50: 15.1 µM
CAKI-1; [6]
  CC50: 89.1 µM
CAKI-1; read-out: pTGI (converted)
  TGI: 37.2 µM
UO-31
  GI50: 3.8 µM
UO-31; [6]
  CC50: > 100 µM
UO-31; read-out: pTGI (converted)
  TGI: > 100 µM
786-0
  GI50: 23.4 µM
786-0; [6]
  CC50: > 100 µM
786-0; read-out: pTGI (converted)
  TGI: 61.7 µM
